ChEMBL document CHEMBL4219124, “Alleviating CYP and hERG liabilities by structure optimization of dihydrofuran-fused tricyclic benzo[d]imidazole series - Potent, selective and orally efficacious microsomal prostaglandin E synthase-1 (mPGES-1) inhibitors: Part-2” (Bioorg Med Chem Lett, 2018)

Key:
[1] = Oral bioavailability in Sprague-Dawley rat at 10 mg/kg; type: ADME, organism-based; conditions: in vivo
Method in brief: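 Plasma PK after 1 mg/kg i.v. and 10 mg/kg p.o.; %F from both routes. Rat: male Sprague-Dawley, oral 0.5% methylcellulose suspension, i.v. 20% NMP/20% ethanol/60% PEG 200, n = 3. Dog oral: Tween 80 2.5 μL/mL + 0.5% MC suspension. Monkey oral: same Tween/MC suspension; i.v. 10% NMP/10% ethanol/10% PEG/70% PEG200-water premix.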

[2] = Protein binding in dog plasma at 10 uM after 5 hrs by equilibrium dialysis based LC-MS/MS analysis; type: ADME, cell-free, Canis lupus familiaris; conditions: read-out: PPB (converted)
Method in brief: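 Equilibrium dialysis at 10 μM compound; result expressed as percent bound.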

[3] = Tmax in Dunkin-Hartley guinea pig at 10 mg/kg, po; type: ADME, organism-based, Cavia porcellus; conditions: in vivo
Method in brief: (§1)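 Tmax from oral 10 mg/kg dosing. Rat: male Sprague-Dawley, 0.5% MC suspension, n = 3. Guinea pig: 20% NMP + 0.5% MC suspension, n = 3. Dog and monkey: 2.5 μL/mL Tween 80 + 0.5% MC suspension.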

[4] = Ratio of drug uptake in brain to plasma of Dunkin-Hartley guinea pig at 10 mg/kg, po; type: ADME, organism-based, Cavia porcellus; conditions: for Kp: Dunkin-Hartley, brain/plasma, read-out: BPR
[5] = Apparent volume of distribution in Beagle dog at 1 mg/kg, iv; type: ADME, organism-based, Canis lupus familiaris; conditions: in vivo, read-out: Vz
Method in brief: (§2)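 Intravenous dose of 1 mg/kg; clearance and Vz derived from the i.v. arm. Rat (male Sprague-Dawley) vehicle 20% NMP + 20% ethanol + 60% PEG 200, mean ± SD (n = 3). Dog vehicle 20% NMP + 20% EtOH + 10% PG + 50% PEG 200:water (3:2). Monkey vehicle 10% NMP + 10% ethanol + 10% PEG + 70% PEG200:water (3:2).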

[6] = Clearance in Sprague-Dawley rat at 1 mg/kg, iv; type: ADME, organism-based; conditions: in vivo; method in brief: as §2
[7] = AUC (0 to 24 hrs) in Dunkin-Hartley guinea pig at 10 mg/kg, po; type: ADME, organism-based, Cavia porcellus; set-up: time < 24 hr, dose 10 mg/kg, route oral; conditions: in vivo
Method in brief: (§3)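 Single oral dose of 10 mg/kg. Cmax and AUC0-24 taken from the oral arm. Rat: male Sprague-Dawley, dosed in 0.5% methylcellulose suspension, mean ± SD (n = 3). Guinea pig: 20% NMP + 0.5% MC suspension, mean ± SD (n = 3). Dog and cynomolgus monkey: 2.5 μL/mL Tween 80 + 0.5 (w/v) MC suspension.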

[8] = Cmax in Beagle dog at 10 mg/kg, po; type: ADME, organism-based, Canis lupus familiaris; set-up: dose 10 mg/kg, route oral; conditions: in vivo; method in brief: as §3
[9] = Ratio of drug uptake in brain to plasma of cynomolgus monkey at 10 mg/kg, po; type: ADME, organism-based, Macaca fascicularis; conditions: read-out: BPR
[10] = Apparent volume of distribution in Sprague-Dawley rat at 1 mg/kg, iv; type: ADME, organism-based; conditions: in vivo, read-out: Vz; method in brief: as §2
[11] = Half life in Beagle dog at 10 mg/kg, po; type: ADME, organism-based, Canis lupus familiaris; conditions: in vivo
Method in brief: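 Half-life calculated from plasma profiles after oral dosing at 10 mg/kg. Rat: male Sprague-Dawley, 0.5% methylcellulose suspension, n = 3. Dog and cynomolgus monkey: Tween 80 (2.5 μL/mL) + 0.5 (w/v) MC suspension.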

[12] = Cmax in Dunkin-Hartley guinea pig at 10 mg/kg, po; type: ADME, organism-based, Cavia porcellus; set-up: dose 10 mg/kg, route oral; conditions: in vivo; method in brief: as §3
[13] = target: T1, Cytosolic phospholipase A2 (Homo sapiens) (UniProt P47712); experiment: Inhibition of cPLA2 (unknown origin) at 10 uM relative to control
T1 sequence (whole entry): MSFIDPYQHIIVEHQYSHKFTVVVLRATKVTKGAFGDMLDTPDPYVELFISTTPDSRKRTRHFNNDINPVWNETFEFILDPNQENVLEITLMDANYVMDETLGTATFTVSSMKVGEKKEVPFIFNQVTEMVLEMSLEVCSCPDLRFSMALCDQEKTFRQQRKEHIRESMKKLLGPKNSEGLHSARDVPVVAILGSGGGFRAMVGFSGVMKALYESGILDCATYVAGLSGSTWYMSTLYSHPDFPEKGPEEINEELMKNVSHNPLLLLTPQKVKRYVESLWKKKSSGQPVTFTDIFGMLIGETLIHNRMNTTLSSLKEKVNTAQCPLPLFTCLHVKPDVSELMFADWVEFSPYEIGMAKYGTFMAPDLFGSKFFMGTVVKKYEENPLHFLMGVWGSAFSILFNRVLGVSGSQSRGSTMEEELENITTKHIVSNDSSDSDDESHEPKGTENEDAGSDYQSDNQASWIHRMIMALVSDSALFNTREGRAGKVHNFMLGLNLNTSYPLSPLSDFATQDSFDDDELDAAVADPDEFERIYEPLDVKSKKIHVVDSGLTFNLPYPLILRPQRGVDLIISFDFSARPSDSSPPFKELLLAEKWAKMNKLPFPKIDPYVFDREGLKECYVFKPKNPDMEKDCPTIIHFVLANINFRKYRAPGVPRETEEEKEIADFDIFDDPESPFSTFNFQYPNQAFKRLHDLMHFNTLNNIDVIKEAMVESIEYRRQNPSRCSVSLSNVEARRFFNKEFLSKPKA
Method in brief: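 Selectivity panel against other prostanoid-pathway enzymes. % inhibition values are means of at least two experiments, each in duplicate.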

[14] = target: T2, Prostaglandin E synthase (Homo sapiens, UniProt O14684); experiment: Inhibition of mPGES1 in human A549 cells assessed as reduction in IL-1beta-induced PGE2 production preincubated for 30 mins followed by incubation with IL-1beta for 16 to 20 hrs measured after 10 mins by HTRF assay; type: cell-based
T2 sequence (O14684 whole entry): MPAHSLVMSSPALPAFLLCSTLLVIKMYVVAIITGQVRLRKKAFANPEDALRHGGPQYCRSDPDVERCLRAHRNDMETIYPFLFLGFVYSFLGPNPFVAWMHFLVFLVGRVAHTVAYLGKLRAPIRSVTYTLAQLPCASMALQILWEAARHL

[15] = Cmax in Sprague-Dawley rat at 10 mg/kg, po; type: ADME, organism-based; set-up: dose 10 mg/kg, route oral; conditions: in vivo; method in brief: as §3
[16] = Apparent passive permeability of the compound by PAMPA; type: ADME
Method in brief: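 Passive permeability by PAMPA, using a 2% lecithin in dodecane membrane. Run in triplicate.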

[17] = Tmax in Beagle dog at 10 mg/kg, po; type: ADME, organism-based, Canis lupus familiaris; conditions: in vivo; method in brief: as §1

| bioavailability [1] [%] | fraction unbound at 5 h, 10 µM [2] | Tmax [3] [h] | BPR ([4]; brain, BLD = below limit of detection) | Vd [5] [L/kg] | clearance [6] [mL/min/kg] | AUC(0-t) at 24 h [7] [ng·h/mL] | Cmax [8] [ng/mL] | Kp [9] | Vd [10] [L/kg] | half-life [11] [h] | Cmax [12] [ng/mL] | inhibition [13] [%] | IC50 [14] [nM] | Cmax [15] [ng/mL] | Papp [16] [×10⁻⁶ cm/s] | Tmax [17] [h] | Kp [4] | Compound |
| --- | --- | --- | --- | --- | --- | --- | --- | --- | --- | --- | --- | --- | --- | --- | --- | --- | --- | --- |
| 14 | 0.003 | 1 | Bld | 9.17 | 8.2 | 408 | 843 | 0.16 | 4.84 | 20 | 80 | 5.1 | 30 | 210 | 1.34 | 8 |  | Cc1cccc(Cl)c1Nc1nc2cc(C(=O)Nc3cc(C(F)(F)F)ccc3F)c3c(c2[nH]1)CC(C)(C)O3 |
|  |  |  |  |  |  |  |  |  |  |  |  | 22.9 | 9.6 |  | 0.62 |  |  | CC1(C)Cc2c(c(C(=O)Nc3cc(C(F)(F)F)ccc3F)cc3nc(Nc4c(F)cccc4Cl)[nH]c23)O1 |
| 43 | 0.008 | 12 |  | 5.4 | 16.2 | 639 | 336 | 0.37 | 3.77 | 17 | 91 | 4.3 | 4.1 | 344 | 0.63 | 12 | 0.58 | CC1(C)Cc2c(c(C(=O)Nc3ccc(C(F)(F)F)cn3)cc3nc(Nc4c(Cl)cccc4Cl)[nH]c23)O1 |

Second part, the molecule before the results:

| Compound | bioavailability [1] [%] | fraction unbound at 5 h, 10 µM [2] | Tmax [3] [h] | BPR ([4]; brain, BLD = below limit of detection) | Vd [5] [L/kg] | clearance [6] [mL/min/kg] | AUC(0-t) at 24 h [7] [ng·h/mL] | Cmax [8] [ng/mL] | Kp [9] | Vd [10] [L/kg] | half-life [11] [h] | Cmax [12] [ng/mL] | inhibition [13] [%] | IC50 [14] [nM] | Cmax [15] [ng/mL] | Papp [16] [×10⁻⁶ cm/s] | Tmax [17] [h] | Kp [4] |
| --- | --- | --- | --- | --- | --- | --- | --- | --- | --- | --- | --- | --- | --- | --- | --- | --- | --- | --- |
| Cn1c(Nc2c(F)cccc2Cl)nc2cc(C(=O)Nc3cccc(C(F)(F)F)c3)c3c(c21)CC(C)(C)O3 |  |  |  |  |  |  |  |  |  |  |  |  | 10.6 | 3 |  |  |  |  |
| CC1(C)Cc2c(c(C(=O)Nc3ccc(F)c(C(F)(F)F)c3)cc3nc(Nc4c(F)cccc4Cl)[nH]c23)O1 | 91 | 0.009 | 2 |  | 1.94 | 11.2 | 4120 | 492 | 0.32 | 3.85 | 14.4 | 361 |  | 14 | 995 | 0.33 | 12 | 0.44 |
